ChEMBL document CHEMBL2385006, “Fluorogenic sialic acid glycosides for quantification of sialidase activity upon unnatural substrates” (Bioorg Med Chem Lett, 2013)
Calls of active or inactive are those of the source. The rule behind the calls is not given here.

Key:
HL-60 [1] = assay: Activity at sialidase in human HL60 cells assessed as increase in 4-methylumbelliferyl release at 125 uM after 2 hrs by fluorescence assay relative to 4-Methylcoumarin-7-yl 5-acetamido-3,5-dideoxy-alpha-D-glycero-D-galacto-2-nonulopyranosidonic acid; type: cell-based
Summary of the method: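 Whole HL60 cells suspended in acetate buffer pH 4.5, treated 2 h at 37°C with 0.125 mM 4MU glycoside; parallel wells with 0.1 mM DANA. Stopped with glycine buffer pH 10.7, fluorescence read immediately (ex 365/em 450 nm). Fluorescence increase over background compared with the natural Neu5Ac substrate. At least biological triplicate; standard deviations.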

Clostridium perfringens [2] = assay: Activity at Clostridium perfringens sialidase assessed as 4-methylumbelliferyl released at 125 uM for 1 hr by fluorescence assay relative to 4-Methylcoumarin-7-yl 5-acetamido-3,5-dideoxy-alpha-D-glycero-D-galacto-2-nonulopyranosidonic acid
Summary of the method: (§1)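 Purified recombinant C. perfringens sialidase (0.05 mU) in acetate buffer pH 4.5 incubated 1 h at 37°C with 0.125 mM 4MU glycoside; parallel reactions with 0.1 mM DANA. Reaction brought to pH 10.7 with glycine buffer; fluorescence read at ex 365/em 450 nm. Relative values compare fluorescence with that of the natural Neu5Ac substrate. At least biological triplicate; standard deviations.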

HL-60 [3] = assay: Activity at sialidase in human HL60 cells assessed as increase in 4-methylumbelliferyl release at 125 uM after 2 hrs by fluorescence assay in presence of DANA; type: cell-based
Summary of the method: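 Same whole-cell set-up: HL60 cells in acetate buffer pH 4.5 with 0.125 mM 4MU glycoside, 2 h, 37 °C, together with 0.1 mM of the non-specific sialidase inhibitor DANA. The mixture was adjusted to pH 10.7 with glycine buffer before fluorescence reading (ex 365/em 450 nm). At least biological triplicate; standard deviations shown.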

HL-60 [4] = assay: Activity at sialidase in human HL60 cells assessed as increase in 4-methylumbelliferyl release at 125 uM after 2 hrs by fluorescence assay; type: cell-based
Summary of the method: (§2)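 Whole HL60 cells suspended in acetate buffer (pH 4.5) were incubated with 0.125 mM 4-methylumbelliferyl sialoside for 2 h at 37 °C. The reaction was stopped by raising the pH to 10.7 with glycine buffer, and released 4MU was read at once (ex 365 nm, em 450 nm). Values are means with standard deviations from at least biological triplicate.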

Clostridium perfringens [5] = assay: Activity at Clostridium perfringens sialidase assessed as 4-methylumbelliferyl released at 125 uM for 1 hr by fluorescence assay; summary of the method: as §1
HL-60 [6] = assay: Activity at sialidase in human HL60 cell lysate assessed as 4-methylumbelliferyl released at 125 uM for 2 hrs followed by washout by fluorescence assay; type: cell-based
Summary of the method: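 To test uptake, HL60 cells were incubated 2 h with the 4MU sialoside, then washed thoroughly to remove free 4MU and substrate. The cells were resuspended in cell lysis buffer, and the fluorescence of the lysate was read against empty wells without cells or compound.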

HL-60 [7] = assay: Activity at sialidase in human HL60 cells assessed as decrease in 4-methylumbelliferyl release at 125 uM after 2 hrs by fluorescence assay; type: cell-based; summary of the method: as §2
HL-60 [8] = assay: Activity at sialidase in human HL60 cells assessed as decrease in 4-methylumbelliferyl release at 125 uM after 2 hrs by fluorescence assay relative to 4-Methylcoumarin-7-yl 5-acetamido-3,5-dideoxy-alpha-D-glycero-D-galacto-2-nonulopyranosidonic acid; type: cell-based; parameters: scale not given: the % may be the effect or the level left
Summary of the method: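 Intact HL60 cells in pH 4.5 acetate buffer were exposed to 0.125 mM glycoside for 2 h at 37 °C. Glycine buffer (pH 10.7) was then added, and fluorescence was measured (ex 365, em 450 nm). The increase over background was expressed relative to the natural N-acetyl 4MU sialoside run the same way. At least biological triplicate, with standard deviations.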

| Structure (SMILES) | Activity (HL-60 [1]) | Activity (Clostridium perfringens [2]) | Activity (HL-60 [3]) | Activity (HL-60 [4]) | Activity (Clostridium perfringens [5]) | Activity (HL-60 [6]) | Activity (HL-60 [7]) | Activity (HL-60 [8]) |
| --- | --- | --- | --- | --- | --- | --- | --- | --- |
| Cc1cc(=O)oc2cc(O[C@]3(C(=O)O)C[C@H](O)[C@@H](NC(=O)CF)[C@H]([C@H](O)[C@H](O)CO)O3)ccc12 | 50% | 6% | inactive | – | – | – | – | – |
| CC(=O)N[C@H]1[C@H]([C@H](O)[C@H](O)CO)O[C@@](Oc2ccc3c(C)cc(=O)oc3c2)(C(=O)O)C[C@@H]1O | – | – | inactive | Active | Active | inactive | – | – |
| Cc1cc(=O)oc2cc(O[C@]3(C(=O)O)C[C@H](O)[C@@H](NC(=O)CC(F)(F)F)[C@H]([C@H](O)[C@H](O)CO)O3)ccc12 | – | Active | inactive | – | – | – | Active | – |
| Cc1cc(=O)oc2cc(O[C@]3(C(=O)O)C[C@H](O)[C@@H](NC(=O)CCC(F)(F)F)[C@H]([C@H](O)[C@H](O)CO)O3)ccc12 | – | – | inactive | – | inactive | – | Active | – |
| Cc1cc(=O)oc2cc(O[C@]3(C(=O)O)C[C@H](O)[C@@H](NC(=O)C(C)C)[C@H]([C@H](O)[C@H](O)CO)O3)ccc12 | – | Active | inactive | – | – | – | – | 60% |
| CC(F)(F)F.Cc1cc(=O)oc2cc(O[C@]3(C(=O)O)C[C@H](O)[C@@H](NC(=O)CO)[C@H]([C@H](O)[C@H](O)CO)O3)ccc12 | 20% | 6% | inactive | – | – | – | – | – |
